Only a selection was taken, and hits are over-represented in it overall.
Lung fibro prol – antiproliferative effect on LL 47 fibroblasts – human, LL 47 cells, CellTiter-Glo luminescence, primary screen; 85,000 compounds, 1.1% hits; AID 719, 2007; LL 47 human lung fibroblast viability, ATP luminescence; hits give low values; viability, % at 10 µM;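 active = viability at or below 50% in the single dose screen; inactive = viability above 50%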;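 also: compound exposure lasted 72 h before the ATP readout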
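Test system: LL 47 human lung fibroblasts; Quantity: 1,150 cells/well; Buffer or medium: IMEM plus 15% FBS; Dosing: tenfold compound dosing solution, DMSO at 0.1%; Timing: overnight cell rest, 72 h compound treatment at 37 °C; Detection: ATP-based CellTiter-Glo luminescent readout; Read-out basis: viability percentage against median untreated-cell control; Controls: cell-only wells, no compound.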
HCT116 PTEN-null – growth suppression of PTEN-null HCT116, primary screen, cell-based, CellTiter-Glo. HCT116 PTEN-null viability, 60 h; hits give low values. viability, % at 10 µM. 140,000 compounds, 1.2% hits. AID 827, 2007;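 active = viability at or below a set limit, 4 SD under the median of all tested compounds, cut at about 3.7% in these data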;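 also: PTEN knockout HCT116 line with beta catenin targeted HCT116 as companion control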
HUVEC inhibit – inhibitors of HUVEC proliferation, primary screen, cell-based, 384-well; CellTiter-Glo luminescence, 72 h; hits give low values; viability, % at 10 µM (by protocol); 86,000 compounds, 1.1% hits; AID 648, 2007;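 active = viability at or below 30%; inactive = viability above 30%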
H69AR inhibit – proliferation blockers of H69AR lung cancer cells, primary screen, cell-based, human, 86K library; 85,000 compounds, 6% hits; H69AR lung tumor viability, ATP luminescence, 72 h; hits give low values; AID 598, 2007; viability, % at 10 µM;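 active = viability at or below 40%; inactive = viability above 40%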;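 also: multidrug resistant small cell line overexpressing MRP-1 efflux transporter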
HCT116 bCat-KO – primary screen for growth suppressors in beta-catenin knockout HCT116 cells (colon tumor, human) | HCT116 beta-catenin knockout viability, CellTiter-Glo, 60 h; hits give low values | viability, % at 10 µM | AID 818, 2007 | 140,000 compounds, 1.5% hits;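 active = viability at or under a set limit, the compound median less 4 SD, cut at about 6% in these data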
Hits are given with their value; n = inactive; x = no result given.

SMILES | Lung fibro prol | HCT116 PTEN-null | HUVEC inhibit | H69AR inhibit | HCT116 bCat-KO
COc1ccccc1NC(=O)C1=C(C)Nc2nnnn2C1c1cccc(C)c1 (configuration not stated) | n | n | n | 30 | n
CCOC(=O)c1ccccc1NC(=O)Cn1cnc2c(cnn2C(C)(C)C)c1=O | n | n | n | 37 | n
CCCNC(=O)COc1ccc(S(=O)(=O)Nc2ccc(C)cc2)cc1 | n | n | n | n | n
Oc1ccc(/C=N/Nc2ncc(Br)cn2)c(O)c1 | x | n | x | x | 6.0
CC(C)(C)C1CCc2c(sc(NC(=O)c3cc(C4CC4)on3)c2C#N)C1 (configuration not stated) | n | n | n | n | n
COCCCNC(=O)c1ccc(Cn2c(=O)c3ccccc3n(Cc3cc(C)ccc3C)c2=O)cc1 | n | n | n | 39 | n
O=C(CSc1nnc(NC(=O)c2ccccc2Cl)s1)Nc1ccc2c(c1)oc1ccccc12 | x | n | x | x | n
CCOC(=O)c1ccc(NC(=O)CCc2nc(-c3ccc(Cl)cc3)no2)cc1 | n | n | n | 24 | n
COC(=O)c1oc2ccc(Br)cc2c1NC(=O)c1ccccc1 | n | n | n | 30 | n
CCC(=O)OCCNc1cc(Sc2nc3ccccc3[nH]2)c2nonc2c1[N+](=O)[O-] | x | 1.5 | x | x | 1.7
CCOc1ccccc1NC(=O)/C=C/C(N)=O | n | n | n | 1.3 | n
c1ccc(CN2C3=NCCN3c3ccccc32)cc1 | x | n | x | x | n
N#Cc1ccc(N/N=C/c2cn(-c3ccccc3)nc2-c2ccccc2)c([N+](=O)[O-])c1 | x | 1.0 | x | x | 1.8
CCOC(=O)c1c(-c2ccccc2Cl)csc1NC(=O)CSc1nc(C)cc(=O)[nH]1 | x | n | x | x | n
COc1cccc(-c2nnc(Nc3nc4c(F)cccc4s3)o2)c1 | n | n | 16 | n | n
COc1ccc(C(=O)CN2CCN(S(=O)(=O)c3cccc([N+](=O)[O-])c3)CC2)cc1 | x | n | x | x | n
Cc1ccc(/C=C2/SC(=S)N(CC(=O)Nc3ncc(Cc4ccc(C)cc4)s3)C2=O)cc1 | n | n | n | 4.0 | n
COc1ccccc1-c1nnc(Nc2nc3c(OC)cccc3s2)o1 | x | n | x | x | 5.1
N#C/C(Cn1c[n+](NC(=O)Nc2ccccc2)cn1)=N/O | n | n | n | n | n
CN=C1SC(CC(=O)Nc2sc3c(c2C#N)CCCC3)C(=O)N1C (configuration not stated) | n | n | n | 21 | n
Oc1ccc(Cl)cc1-c1cc(-c2cccc(Br)c2)n[nH]1 | n | n | n | 4.2 | n
COc1ccccc1NCC(O)Cn1c2ccccc2c2ccccc21 (configuration not stated) | n | n | n | 17 | n
Cc1ccc(CNC(=O)c2ccc(OCC3CCCO3)cc2)cc1 (configuration not stated) | x | n | x | x | n
COc1ccc(-c2cc(C(F)(F)F)n3nc(C(=O)NCc4ccco4)cc3n2)cc1 | n | n | n | n | n
COc1ccc(C2C3C(C)=NN=C3CC(C)(O)C2C(C)=O)cc1 (configuration not stated) | x | n | x | x | n
SMILES | Lung fibro prol | HCT116 PTEN-null | HUVEC inhibit | H69AR inhibit | HCT116 bCat-KO
O=C(OCc1ccccc1)C1=[N+]([O-])OC(C(=O)OCc2ccccc2)C1c1c[nH]c2ccccc12 (configuration not stated) | n | n | n | 5.6 | n
N=c1ncn(CC(O)CO)c2nc(N3CCOCC3)[nH]c12 (configuration not stated) | x | n | x | x | n
O=C(CSc1nnc(COc2ccc(F)cc2)o1)N1c2ccccc2CCc2ccccc21 | n | n | n | 1.9 | n
COCCCNC(=O)c1ccc(Cn2c(=O)c3ccccc3n(Cc3ccccc3C#N)c2=O)cc1 | n | n | n | 18 | n
FC(F)(F)c1nnc2c(Sc3ccc(Cl)cc3)nc3ccccc3n12 | x | n | x | x | 2.8
CCn1c(SCC(=O)O)nnc1-c1ccc2[nH]c(C)c(C)c2c1 | x | n | x | x | n
C1=C(c2ccccc2)Nc2ccccc2N=C1c1ccccc1 | x | n | x | x | n
Cc1ccc(NC(=O)Cn2nnc(-c3ccccc3NC(=O)c3cccs3)n2)cc1 | 46 | 3.4 | 19 | 6.8 | 4.0
N/C(Cc1ccc(Cl)cc1)=N\OC(=O)c1cccc2ccccc12 | n | n | 1.4 | -0.4 | n
Oc1c(CN2CCN(c3ccccn3)CC2)cc(Cl)c2cccnc12 | 34 | 2.6 | n | 0.1 | 2.0
CCn1c2ccccc2c2cc(NC(=O)C3CCN(S(=O)(=O)c4cccs4)CC3)ccc21 | n | x | n | 21.0 | x
COc1ccccc1NC(=S)NC(=O)/C=C/c1ccco1 | x | n | x | x | n
COCCn1c(SCC(=O)Nc2ccc(NC(=O)c3ccco3)c(OC)c2)nc2ccccc2c1=O | n | n | n | 31 | n
Cc1ccc(C2C(C#N)=C(N)Oc3cc4c(cc32)OCO4)cc1 (configuration not stated) | n | n | n | 15 | n
COc1cc([N+](=O)[O-])c(C(=O)N2CCOCC2)c([N+](=O)[O-])c1 | x | n | x | x | n
CN1CC=C2C(C#N)=C(N)C(C#N)(C#N)[C@H](c3cccc(Cl)c3)C2C1 (some centres not stated) | n | n | n | n | n
CCOC(=O)C1CN(S(=O)(=O)c2ccc(OC)cc2)c2cc(S(=O)(=O)CC)ccc2O1 (configuration not stated) | x | n | x | x | n
Cc1ccc(CNc2ccc3c(c2)OCO3)c(C)c1 | n | n | n | 30 | n
O=S1(=O)N=C(Oc2cccc3ccccc23)c2ccccc21 | n | n | n | 25 | n
N#CC1=C(N)OC(c2ccccc2)=C(C#N)C1c1ccc2c(c1)OCO2 (configuration not stated) | n | n | n | n | n
Cc1nc(C)c(C(=O)NNS(=O)(=O)c2ccc3ccccc3c2)s1 | x | n | x | x | n
N#Cc1c(Oc2ccc3ccccc3c2)sc(C(=O)c2ccccc2)c1N | x | n | x | x | n
CC(C)(C)c1ccccc1OCCCCCNCCO | n | n | n | 11 | n
COc1cc(/C=C/C(=O)c2ccc(C)c([N+](=O)[O-])c2)cc(OC)c1O | x | 3.0 | x | x | 2.4
O=C(Nc1nnc(-c2ccccc2Cl)o1)c1nc2ccccc2s1 | n | n | n | 28 | n
SMILES | Lung fibro prol | HCT116 PTEN-null | HUVEC inhibit | H69AR inhibit | HCT116 bCat-KO
CCCNC(=S)NCc1ccc(Cl)cc1 | x | n | x | x | n
Cc1ccc(N=Cc2c(O)n(-c3ccc4c(c3)OCO4)c(=O)c3ccccc23)cc1 | n | n | 21 | 9.1 | n
S=C(NCc1ccco1)Nc1ccc(Cl)cc1 | x | n | x | x | n
COc1cc(N2C(=O)NC3CC2(C)Oc2ccc(Br)cc23)cc(OC)c1OC (configuration not stated) | n | x | n | n | x
COc1ccc(-c2oc(NC(=O)CCl)c(C#N)c2-c2ccc(OC)cc2)cc1 | 26 | n | 4.3 | 1.8 | 5.8
O=C(CS(=O)c1ccc(C(F)(F)F)cc1[N+](=O)[O-])Oc1ccc(Cl)cc1 (configuration not stated) | n | n | n | 21 | n
CCCCn1c(SCC(=O)Nc2cc(C)on2)nc2ccccc2c1=O | n | n | n | n | n
CN(C)c1ccc(-c2nn3c(-c4ccncc4)nnc3s2)cc1 | n | x | n | 32 | x

Assay outcomes from PubChem BioAssay.
